Assay results pooled from the literature.
Each line is one published result; the experiments were not run side by side.
Target: RAC-beta serine/threonine-protein kinase (AKT2, Homo sapiens, UniProt P31751)

| Structure (SMILES) | observed | technique | tested at | remaining binding |
| --- | --- | --- | --- | --- |
| O=C(c1ccc(Nc2nccc(-c3cc4ccccc4s3)n2)cc1)N1CCC(N2CCCC2)CC1 | binding | competition with immobilised ligand | 1 µM | 100% |
| Cc1cnn2ncc(-c3ccnc(N(C)C)n3)c2c1 | binding | – | 1 µM | 100% |
| CCS(=O)(=O)c1cc2cc(C[C@@](O)(CC(C)(C)c3ccc(F)cc3C(N)=O)C(F)(F)F)[nH]c2cn1 | cell-free assay | competition with immobilised ligand | 1 µM | 93% |
| Nc1ncc2c(n1)-c1c([nH]c3ccc(C#CC4CC4)cc13)CCCC2 | binding | competition with immobilised ligand | 1 µM | 100% |
| C=CC(=O)N1CCC(C(=O)NCC(=O)N2CCN(c3nc(-c4cnc(N)nc4C(F)F)nc(N4CCOCC4)n3)CC2)CC1 | binding | competition with immobilised ligand | 1 µM | 100% |
| CN(C)c1ncnc(-c2ccc3nc(Nc4cc(CN5CCN(C(=O)CC(F)(F)F)CC5)ccn4)[nH]c3c2)c1Cl | cell-free assay | competition with immobilised ligand | 1 µM | 95% |
| O=C(NCC1CCOCC1)c1n[nH]cc1NC(=O)c1c(F)cccc1F | binding | competition with immobilised ligand | 1 µM | 100% |
| COc1ccc2c(O[C@@H]3C[C@H]4C(=O)N[C@]5(C(=O)O)CC5/C=C\CCCCC[C@H](NC(=O)OC5CCCC5)C(=O)N4C3)cc(-c3csc(NC(=O)C(C)C)n3)nc2c1C (stereo partly drawn) | cell-free assay | competition with immobilised ligand | 1 µM | 89% |
| CN(CCCC(F)(F)F)c1nccc(-c2cnn3ncccc23)n1 | binding | – | 1 µM | 75% |
| O=C(O)[C@@H]1[C@@H](Cn2nnc3ccccc3c2=O)CC[C@H]1C(=O)c1ccc(OCCC2CCOCC2)cc1 | cell-free assay | competition with immobilised ligand | 1 µM | 100% |
| CNC(=O)[C@@H]1CC[C@@H](n2c(-c3ccc4cnccc4c3)nc3ccc(C(=O)NCc4cccc(C(N)=O)c4)cc32)C1 | binding | competition with immobilised ligand | 1 µM | 100% |
| CN(C)CC#Cc1ccc(OCCCc2sc(N3CCc4cccc(C(=O)Nc5nc6ccccc6s5)c4C3)nc2C(=O)O)c(F)c1 | cell-free assay | competition with immobilised ligand | 1 µM | 100% |
| N[C@@H]1CCN(c2nccc(-c3cnn4ncccc34)n2)C1 | binding | – | 1 µM | 100% |
| CCN1CCN(Cc2ccc(C(=O)Nc3ccc(C)c(Oc4ccc5c(c4)CC(=O)N5)c3)cc2C(F)(F)F)CC1 | binding | competition with immobilised ligand | 1 µM | 100% |
| C[C@H]1CCN(c2nccc(-c3cnn4ncccc34)n2)C1 | binding | – | 1 µM | 100% |
| C[C@@H]1CN(c2ccc3ncc(-c4ccc5[nH]nc(C6CC6)c5c4)n3n2)C[C@H](C)O1 | binding | competition with immobilised ligand | 0.5 µM | 97% |
| CC1CCCN1c1nccc(-c2cnn3ncccc23)n1 (stereo not drawn) | binding | – | 1 µM | 100% |
| N#CC1(c2ccccn2)CCN(Cc2cc(C(=O)N3CCCC3)c(=O)n3ccccc23)CC1 | cell-free assay | competition with immobilised ligand | 1 µM | 84% |
| CC(C)(C)c1ccc(-c2nc(CBr)nn2-c2cccc(O)c2)cc1 | cell-free assay | competition with immobilised ligand | 10 µM | 70% |
| O=C(NCCCN1CCOCC1)c1ccc(Nc2ncc(Cl)c(-c3ccc(Cl)s3)n2)cc1 | binding | competition with immobilised ligand | 1 µM | 100% |
| COc1ccnn2ncc(-c3ccnc(N(C)C)n3)c12 | binding | – | 1 µM | 100% |
| Cc1c[nH]c2nccc(Oc3c(F)cc(Nc4cc(Cl)nc(N)n4)cc3F)c12 | cell-free assay | competition with immobilised ligand | 0.1 µM | 98% |
| F[C@@H]1CCN(c2nccc(-c3cnn4ncccc34)n2)C1 | binding | – | 1 µM | 86% |
| Cc1cnc(Nc2ccc(C(=O)N3CCC(N4CCCC4)CC3)cc2)nc1-c1cc2ccccc2s1 | binding | competition with immobilised ligand | 1 µM | 83% |
